SIAE primary: human SIAE inhibitors, primary screen, biochemical, fluorescence polarization, FP-Rh probe, 1536-well HTS | Sialate O-acetylesterase (Homo sapiens), Q9HAT2 | SIAE FP-Rh probe binding | inhibition, % at 9.66 µM | hit rate 0.69% among 370,000 | AID 1053197, 2014;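 active = inhibition above a cutoff: mean of compounds within the control limits plus 3 SD of those, cut at about 17% in these data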
Target sequence (Q9HAT2 whole entry, looked up): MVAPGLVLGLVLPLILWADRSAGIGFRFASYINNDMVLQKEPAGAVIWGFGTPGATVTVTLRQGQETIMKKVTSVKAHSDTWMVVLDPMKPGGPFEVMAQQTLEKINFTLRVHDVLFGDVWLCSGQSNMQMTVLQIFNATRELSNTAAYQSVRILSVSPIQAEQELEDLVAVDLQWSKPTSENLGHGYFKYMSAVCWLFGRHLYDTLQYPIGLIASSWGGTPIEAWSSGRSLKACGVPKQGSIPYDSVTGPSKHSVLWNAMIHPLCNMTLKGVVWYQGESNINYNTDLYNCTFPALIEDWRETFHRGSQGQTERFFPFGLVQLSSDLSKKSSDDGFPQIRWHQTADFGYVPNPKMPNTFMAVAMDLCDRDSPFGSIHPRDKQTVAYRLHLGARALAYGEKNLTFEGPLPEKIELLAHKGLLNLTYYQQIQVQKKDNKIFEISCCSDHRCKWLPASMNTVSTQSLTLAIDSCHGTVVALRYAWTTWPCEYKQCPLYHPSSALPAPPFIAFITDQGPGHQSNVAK
RBBP9 inh: human RBBP9 inhibitors, primary screen, biochemical, fluorescence polarization, FP-Rh probe, HTS; Serine hydrolase RBBP9 (Homo sapiens), O75884; recombinant RBBP9; inhibition, % at 7.94 µM; hit rate 0.2% among 220,000; AID 1515, 2009;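 active = inhibition above the campaign mean of all tested compounds plus 3 SD, cut at about 14% in these data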
Target sequence (O75884 whole entry, looked up): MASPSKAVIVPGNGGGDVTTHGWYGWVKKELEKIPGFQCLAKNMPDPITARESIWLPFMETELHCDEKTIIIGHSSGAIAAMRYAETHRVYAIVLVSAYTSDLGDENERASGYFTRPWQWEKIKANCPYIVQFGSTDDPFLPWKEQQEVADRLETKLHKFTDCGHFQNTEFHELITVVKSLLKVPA
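Assay system: recombinant human RBBP9; Reagent: Serine-hydrolase probe FP-Rh, 375 nM pre-mixing; Doses: 7.94 µM single dose, 0.794% DMSO; Incubation: 30 min then 45 min, 25 °C; Detection: fluorescence polarization (mP), excitation 525 nm, emission 598 nm; Evaluation: percent inhibition from mP, scaled between DMSO and no-protein wells.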
GSTO1 inh: inhibitors of recombinant GSTO1, primary screen, counter-screen for RBBP9 inhibitor project, biochemical, fluorescence polarization; hit rate 1.1% among 300,000; activity-based probe fluorescence polarization; AID 1974, 2009; inhibition, % at 5.96 µM;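 active = inhibition above the campaign mean inhibition plus 3 SD, cut at about 35% in these data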
PAD4 FP inh: human PAD4 inhibitors, primary screen, biochemical, fluorescence polarization, 1536-well format. AID 485272, 2010. recombinant PAD4, RCA probe fluorescence polarization. Protein-arginine deiminase type-4 (Homo sapiens), Q9UM07. inhibition, % at 6.36 µM. hit rate 0.41% among 330,000;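 active = percent inhibition above a cutoff equal to the mean of all tested compounds plus 3 SD, cut at about 15% in these data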
PRMT1 FP inh: PRMT1 methyltransferase inhibitors, primary screen, biochemical, fluorescence polarization | recombinant PRMT1, activity-based probe fluorescence polarization | hit rate 1.3% among 370,000 | AID 652257, 2013 | inhibition, % at 2.79 µM | Protein arginine N-methyltransferase 1 (Homo sapiens), Q99873;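 active = inhibition above about 21% made by adding two undisclosed values, limit read from the data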
GSTO1 inh conf: GSTO1 inhibitor hit confirmation, counter-screen for RBBP9 inhibitor project, biochemical, fluorescence polarization, triplicate; shares compounds with GSTO1 inh; recombinant GSTO1, probe fluorescence polarization; inhibition, % at 5.96 µM; hit rate 54% among 2,400; AID 2176, 2009;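 active = inhibition above the primary screen's cutoff, its mean inhibition plus 3 SD, cut at about 35% in these data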;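 note: loss of polarization as inhibitors block binding of rhodamine sulfonate ester activity probe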
GSTO1 ABPP inh: inhibitors of purified human GSTO1, late-stage follow-up, biochemical, gel ABPP, SE-Rh probe, percent inhibition; shares compounds with GSTO1 inh; recombinant GSTO1, gel ABPP SE-Rh probe fluorescence; inhibition, % at 1 µM; hit rate 30% among 130; AID 463110, 2010;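 active = inhibition of the enzyme GSTO1 above about 75%, limit read from the data; inactive = inhibition below that limit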
Large screens that a line does not name were inactive (follow-up assays come after a bar, where shown). Shown are actives, neighbours in structure and some others; about 2.7% of the full set was active somewhere.

O=C(OCC(=O)N1CCC(c2ccccc2)=N1)c1ccc([N+](=O)[O-])s1	GSTO1 inh 58 (no result: RBBP9 inh) | GSTO1 inh conf inactive
Cc1ccc(NC(=O)COC(=O)c2cccnc2)cc1	none
Cc1ccc(/C=N/NC(=O)c2cccnc2)s1	none
O=C1Nc2ccccc2N2CCCC12 (centres undefined)	GSTO1 inh 69 (no result: SIAE primary, PRMT1 FP inh) | GSTO1 inh conf 77
CC(C)OP(=O)(OC(C)C)C1(NS(=O)(=O)c2ccc(Cl)cc2)C=C(Cl)C(=O)C(Cl)=C1	GSTO1 inh 62.0, PRMT1 FP inh 29.9 (no result: RBBP9 inh) | GSTO1 inh conf 43.6
CCOc1ccc(-n2c(=O)c3c4c(sc3n(CC(=O)NCC3CCCO3)c2=O)CCCC4)cc1 (centres undefined)	none
COc1ccc(N2C3=C(CC4=C2CCCC4=O)C(=O)CCC3)cc1	GSTO1 inh 58.0 | GSTO1 inh conf inactive
Cc1ccc(-n2c(C)cc(/C=C3\SC(=O)NC3=O)c2C)cc1	none (no result: RBBP9 inh)
CN(C)c1ccc(C(CNC(=O)c2ccccc2Br)c2c[nH]c3ccccc23)cc1 (centres undefined)	none
COc1cc(Sc2ccc(C)cc2)c(OC)cc1N	GSTO1 inh 47.3, PRMT1 FP inh 35.2 | GSTO1 inh conf inactive
CCn1nc(C)cc1C(=O)N1CCCC(N2CCN(c3cccc(Cl)c3)CC2)C1 (centres undefined)	GSTO1 inh 46.5 (no result: RBBP9 inh) | GSTO1 inh conf inactive
Cc1ccc(S(=O)(=O)N(C)c2ccc(C(=O)N(C)Cc3nc4ccccc4c(=O)[nH]3)cc2)cc1	none (no result: RBBP9 inh, GSTO1 inh, PAD4 FP inh)
CCN(CC(=O)NC(C)(C)C)C(=O)CCl	GSTO1 inh 67.1 | GSTO1 inh conf 85.6 | GSTO1 ABPP inh inactive
COc1cc(CNc2ccc(N3CCCC3)cc2)ccc1OCc1ccccc1F	GSTO1 inh 45.7 (no result: SIAE primary, PRMT1 FP inh) | GSTO1 inh conf 35.1
CC(=O)N(Cc1ccc(F)cc1)C1=C(NCCc2ccccc2)C(=O)c2ccccc2C1=O	GSTO1 inh 44 | GSTO1 inh conf 46
Cc1cc(C(=O)NNC(=S)NC(=O)/C=C/c2ccccc2Cl)n[nH]1	GSTO1 inh 57.9 | GSTO1 inh conf inactive
CCOC(=O)c1sc(N(Cc2ccccc2)C(=O)CCl)nc1C	GSTO1 inh 84.4, PRMT1 FP inh 21.6 (no result: RBBP9 inh) | GSTO1 inh conf 92.0
CCN(CC)c1ccc(NS(=O)(=O)c2ccc3c(c2)oc(=O)n3C)c(C)c1	GSTO1 inh 69.9, PRMT1 FP inh 24.8 | GSTO1 inh conf 69.8
COC(=O)Cc1c(C)[nH]n(-c2cc(Cl)cc(Cl)c2)c1=O	GSTO1 inh 46.7 | GSTO1 inh conf inactive
Cc1ccc(NCc2nc3ccccc3n2C)cc1	none
O=C(/C=C/Nc1ccccc1)c1ccccc1	none
Cc1ccc2nc(N3CCC(C(=O)O)CC3)nc(-c3ccccc3)c2c1	GSTO1 inh 54.1 | GSTO1 inh conf 57.7
COc1cc(NC(=O)CN2C(=O)NC(C)(CCC(C)C)C2=O)cc(OC)c1 (centres undefined)	none
CCSc1nnc(NC(=O)C(C(F)(F)F)C(F)(F)F)s1	GSTO1 inh 38.5 | GSTO1 inh conf 48.2
CCOc1ccc(C(=O)Oc2cc(C)[nH]c(=O)c2[N+](=O)[O-])cc1	GSTO1 inh 61 (no result: RBBP9 inh) | GSTO1 inh conf inactive
CCC1CCCCN1C(=O)C(=O)c1cn(CC(=O)N(CC)CC)c2ccccc12 (centres undefined)	GSTO1 inh 40 (no result: RBBP9 inh) | GSTO1 inh conf inactive
CCN(CC)c1ccc2c(c1)CCCN2	GSTO1 inh 42.1 (no result: SIAE primary, PRMT1 FP inh) | GSTO1 inh conf inactive
CC(C)COC(=O)c1cc(-c2ccc(/C=N/n3cnnc3)o2)ccc1Cl	none
COC(=O)c1cccc(-c2ccc(C(c3c(C)[nH][nH]c3=O)c3c(C)[nH][nH]c3=O)o2)c1	GSTO1 inh 59.0, PRMT1 FP inh 29.1 | GSTO1 inh conf 54.1
Cc1[nH]c2ccccc2c1C(=O)COC(=O)c1ccc([N+](=O)[O-])s1	GSTO1 inh 52 | GSTO1 inh conf inactive
COC(=O)CCC(=O)OC1(C)C(=O)C2=CN(C3CCCC3)C(c3ccc(OC)cc3)=CC2=C(Br)C1=O (centres undefined)	GSTO1 inh 50.3 (no result: RBBP9 inh) | GSTO1 inh conf inactive
CC(C)Oc1ccc(C(=O)N(Cc2ccco2)C2CCS(=O)(=O)C2)cc1 (centres undefined)	none
O=C(/C=C/c1ccc(-c2ccccc2[N+](=O)[O-])o1)c1ccc(Br)cc1	none
CN(C)CCN(Cc1ccc(Cl)cc1)c1ccccn1	none
Cc1cccc(OC(=O)c2ccncc2)c1C	none
CCOC(=O)C(=O)Nc1cc(C)nn1-c1nc2ccccc2[nH]1	GSTO1 inh 45 | GSTO1 inh conf inactive
O=C(NC(=S)N1CCCc2ccccc21)c1ccc([N+](=O)[O-])cc1	none
O=C1NN(c2ccccc2)C(=O)/C1=C/c1ccc(Sc2cccc3ccccc23)o1	GSTO1 inh 49 | GSTO1 inh conf 66
Cc1ccc(C(C)C)c(OCCNCCc2ccccc2)c1	none (no result: RBBP9 inh)
O=C(CCl)N=c1sccn1Cc1ccc(Cl)cc1Cl	GSTO1 inh 75.9 | GSTO1 inh conf 90.8
COc1cc([N+](=O)[O-])cc(/C=N/NC(=O)c2ccc(C)nc2)c1O	none
COc1ccccc1CCNC(=O)COc1cccc2c1OC(C)(C)C2	none (no result: RBBP9 inh)
CCC(=O)/C=C1/Sc2ccc(OC)cc2N1CC	none
CCOC(=O)N/N=C/c1cn(Cc2ccc(F)cc2)c2ccccc12	none
CCc1ccc(N2C(=O)C(Cl)=C(N3CCOCC3)C2=O)cc1	none
CCC(C(=O)N1CCN(c2ncccn2)CC1)c1ccccc1 (centres undefined)	none
COc1cccc(C(NC(C)=O)c2nc(-c3cccc(C#N)c3)cs2)c1 (centres undefined)	none (no result: RBBP9 inh, GSTO1 inh, PAD4 FP inh)
Fc1ccccc1CNCC1CCCO1 (centres undefined)	none (no result: RBBP9 inh, GSTO1 inh, PAD4 FP inh)
Oc1ccc(C=Nc2cccc3ccccc23)c(O)c1	GSTO1 inh 38 (no result: RBBP9 inh) | GSTO1 inh conf inactive
N#C/C(=C\c1c(N2CCC(C(N)=O)CC2)nc2ccccn2c1=O)C(=O)NCc1ccco1	GSTO1 inh 45.0 | GSTO1 inh conf inactive
Cc1c(C2(O)C(=O)Nc3ccc(F)cc32)c(=O)n(-c2ccccc2)n1C (centres undefined)	none

High-throughput results deposited in PubChem BioAssay by The Scripps Research Institute Molecular Screening Center.
